Hits are enriched below; roughly 2.5% of the tested compounds scored in any of these assays.
SIRT5 block: sirtuin-5 (human) deacylase inhibition. Q9NXA8. Purified SirT5, succinyl-peptide AMC, trypsin-coupled fluorescence. inhibition, % at 15 µM. 1.1% of 330,000 active; in the data active means inhibition above about 15%
S100A4 MyoIIA: inhibitors of human S100A4 binding to myosin IIA peptide; P26447; S100A4/TAMRA-MyoIIA peptide fluorescence polarization; inhibition, % at 10.7 µM; 0.14% of 360,000 active;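 active means mean inhibition of at least 70% across replicates, with every replicate also reaching that level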
Target sequence (P26447 whole entry, looked up): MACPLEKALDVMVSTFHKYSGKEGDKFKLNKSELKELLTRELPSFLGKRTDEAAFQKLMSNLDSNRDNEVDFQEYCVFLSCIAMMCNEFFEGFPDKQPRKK
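assay system = human S100A4 monomer with TAMRA-labelled myosin IIA peptide | also added = labelled myosin peptide probe, 5 nM | incubation = 5 min between mix addition and reading | control set = DMSO and TFP controls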
E-selectin induc: induces E-selectin expression in human endothelial cells; P16581; HUVEC E-selectin immunofluorescence imaging; normalized: neutral wells 0, TNF-alpha wells 100; activation, % at 7.58 µM; 0.37% of 260,000 active; AID 686992;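 active means mean E-selectin-positive cell signal at least 10% of the positive control, reached in at least 60% of replicates, without over 20% cell loss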
Target sequence (P16581 whole entry, looked up): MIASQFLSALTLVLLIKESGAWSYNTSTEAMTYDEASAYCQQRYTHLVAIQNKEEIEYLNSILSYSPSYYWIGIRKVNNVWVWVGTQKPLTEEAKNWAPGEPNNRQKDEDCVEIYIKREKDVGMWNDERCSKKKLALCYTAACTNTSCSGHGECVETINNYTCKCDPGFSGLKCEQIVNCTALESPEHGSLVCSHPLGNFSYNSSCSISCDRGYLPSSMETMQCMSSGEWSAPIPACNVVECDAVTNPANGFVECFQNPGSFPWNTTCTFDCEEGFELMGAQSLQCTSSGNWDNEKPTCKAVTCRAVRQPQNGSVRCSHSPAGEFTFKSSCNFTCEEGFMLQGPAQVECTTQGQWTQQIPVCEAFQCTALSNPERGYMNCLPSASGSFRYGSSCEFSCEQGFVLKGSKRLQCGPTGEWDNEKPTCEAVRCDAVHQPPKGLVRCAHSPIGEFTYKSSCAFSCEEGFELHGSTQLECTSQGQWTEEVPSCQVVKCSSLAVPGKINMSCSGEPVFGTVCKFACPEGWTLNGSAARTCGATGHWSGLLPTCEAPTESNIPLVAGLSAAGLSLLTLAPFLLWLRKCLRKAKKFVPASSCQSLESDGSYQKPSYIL
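material = human umbilical vein endothelial cells (HUVEC), E-selectin induction | quantity = 3,000 cells/well | medium = EGM-2 growth medium on 0.1% gelatin-coated wells | technique = immunofluorescence imaging | read-out basis = % PE-positive cells | control set = TNF-alpha positive control, DMSO neutral control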
FGF22 binding-1: shifts melting point of recombinant human FGF22; 1.5% of 340,000 active; recombinant FGF22 thermal shift, SYPRO orange fluorescence; percent of sucrose octasulfate shift, DMSO zero; activity (Tm shift, normalised), % at 9.99 µM;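 active means mean Tm shift, scaled 0 neutral to 100 positive control, at about 1.3% or above, every replicate too, limit read from the data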
miR-122 sensor: blocks miR-122 activity in Huh7 sensor cells | Huh7 miR-122 Renilla luciferase sensor, 48 h; neutral wells = 0, positive control = 100 | 0.3% of 340,000 active | activation (reporter increase), % at 12.5 µM | AID 602342;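 active means mean replicate activation score at least 90 and every replicate individually at or above 90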;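 further: higher luciferase means less miR-122 activity so hits act as miR-122 inhibitors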
FGF22 binding-2: binders of human FGF22 by thermal shift. 2% of 1,000 active. shares compounds with FGF22 binding-1. recombinant FGF22 thermal shift, SYPRO orange fluorescence. thermal shift activity, °C (ΔTm) at 38 µM;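 active means fitted rise in melting shift crosses a set limit at or below the top valid dose tested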
SYPRO no-protein: shows thermal shift signal without protein, FGF22 counter-screen; shares compounds with FGF22 binding-1; compound-only SYPRO orange thermal shift counter-screen, no protein; AC50, µM (titrated, usually from 38 µM); 2% of 1,000 active;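 active means rising signal whose fitted curve reaches the 0.54 level within the top valid dose, showing a melting point, actives reach about 13 µM in these data; inactive means the rest, including activity in the opposite direction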; further: value is where the raw curve crosses a fixed level and not half-maximal
The depositor's hits bear a star; i = inactive; u = inconclusive; x = not tested or not shown; ! = not active in a repeat; [ ] = remark or other dose.

SMILES | SIRT5 block | S100A4 MyoIIA | E-selectin induc | FGF22 binding-1 | miR-122 sensor | FGF22 binding-2 | SYPRO no-protein
CO[C@H]1CN(C)C(=O)c2cc(NC(=O)c3cccc(F)c3)ccc2OC[C@@H](C)N(C)C[C@@H]1C | -1 | 0 | 1 | 0 | x | x | x
CCCCCCC1CC(CSC(=N)N)OC1=O (centres undefined) | x | x | x | x | 2 | x | x
COc1cccc(C#Cc2ccc([C@H]3[C@@H](CO)N4C(=O)CN(C(=O)c5ccccc5)C[C@@H]34)cc2)c1 | 0 | -2 | 0 | 1.4* | x | 0.001[42 µM] | i
Cc1cc(C)c(S(=O)(=O)Nc2ccc(O)cc2)cc1C | x | x | x | x | 69 | x | x
COc1ccc(CN(C)C[C@@H]2Oc3c(NS(C)(=O)=O)cccc3C(=O)N([C@H](C)CO)C[C@@H]2C)cc1 | 3 | -1 | -2 | 0 | -2[16.7 µM] | x | x
C[C@H]1CN([C@@H](C)CO)S(=O)(=O)c2ccc(-c3cccc(F)c3)cc2O[C@H]1CN(C)C(=O)Nc1cc(F)ccc1F | x | -11 | 0 | 1.4* | 2[16.7 µM] | 0.17 | i
COc1cc(NC(=O)c2cnc(N)s2)cc(C(=O)Nc2cccc(C(F)(F)F)c2)c1 | -4 | -1 | 1 | 1.7*! | 1 | 0.064 | i
C[C@H](CO)N1C[C@H](C)[C@H](CN(C)S(C)(=O)=O)OCCCC[C@H](C)Oc2ccc(NC(=O)NC3CCCCC3)cc2C1=O | 0 | -6 | 0 | 1 | -4[16.7 µM] | x | x
Cc1ccc(S(=O)(=O)N2C[C@H](O)COC[C@H]3O[C@H](CC(=O)NCc4ccc5c(c4)OCO5)CC[C@@H]32)cc1 | -3 | -11 | 2 | 0 | 8[16.7 µM] | x | x
CCS(=O)(=O)N[C@@H]1CC[C@H](CC(=O)Nc2ccc(-c3ccccc3)cc2)O[C@@H]1CO | x | -3 | 0 | 1.2* | 12[16.7 µM] | 0.14[35 µM] | i
CN1c2ccc(-c3ccccc3)cc2[C@H]2[C@H](CCN2C(=O)c2ccncc2)[C@H]1CO | 3 | 7 | 0 | -1 | 31[16.7 µM] | x | x
Cc1ccccc1NS(=O)(=O)c1cc(C(=O)NCc2ccco2)ccc1C | x | x | x | x | 71 | x | x
C[C@@H]1CN([C@@H](C)CO)S(=O)(=O)c2ccc(-c3ccc(F)cc3)cc2O[C@@H]1CN(C)C(=O)Nc1ccccc1F | -2 | -5 | 0 | 1.7* | 16[16.7 µM] | 0.088 | i
O=C(NCc1ccco1)c1ccc2c(=O)n(Cc3ccco3)c(SCC(=O)N3CCCC3)nc2c1 | x | x | x | x | -5 | x | x
COc1ccc(C(=O)N2C[C@H]3[C@@H](c4ccccc42)[C@@H](CO)N3C(=O)c2ccc(F)cc2)cc1 | -3 | -8 | 0 | 1.8* | u | 0.061[42 µM] | i
Fc1ccc(-n2nnc(-c3cccnc3Cl)n2)cc1 | x | -4 | 0 | 0 | -1 | x | x
COc1ccc(NC(=O)Nc2ccc3c(c2)CC(=O)N([C@@H](C)CO)C[C@H](C)[C@@H](CN(C)C(=O)Nc2cccc4ccccc24)O3)cc1 | x | x | 0 | 0 | 2[16.7 µM] | x | x
CCCC(=O)Nc1ccc2c(c1)C(=O)N(C)[C@@H]1CC[C@H](CC(=O)NCCc3ccccc3)O[C@H]1CO2 | -5 | 8 | 0 | 0 | 13[16.7 µM] | x | x
C[C@H](CO)N1C[C@H](C)[C@@H](CN(C)C(=O)Nc2cccc3ccccc23)Oc2c(NC(=O)C3CC3)cccc2C1=O | 7 | 1 | 1 | 2.2* | 2[16.7 µM] | 0.11 | i
CO[C@H]1CN(C)C(=O)c2ccc(NS(=O)(=O)c3ccc(C)cc3)cc2OC[C@H](C)N(C(=O)NC(C)C)C[C@H]1C | x | x | 0 | x | -3[16.7 µM] | x | x
COc1ccc(S(=O)(=O)N(C(C)=O)c2ccc(OC(C)=O)c3ccccc23)cc1[N+](=O)[O-] | -5 | -2 | 1 | 1.5* | 22 | -0.014 | i
COc1ccc([N+](=O)[O-])cc1/C=N/Nc1nn[nH]n1 | -1 | 0 | -1 | 1.5* | x | -0.04 | i
Cc1ccccc1-c1ccccc1[C@H]1[C@@H](CO)N(C(=O)c2ccccc2)[C@H]1C#N | 0 | 5 | 0 | 1.7* | x | 0.13[42 µM] | i
O=C(COC(=O)Cc1cn2ccsc2n1)NC12CC3CC(CC(C3)C1)C2 | x | x | x | x | -6 | x | x
COc1cccc(NC(=O)CN(C)C(=O)c2cn(-c3ccccc3)nc2-c2cccs2)c1 | -3 | -1 | 0 | 2.1* | -2 | 0.63 | i
SMILES | SIRT5 block | S100A4 MyoIIA | E-selectin induc | FGF22 binding-1 | miR-122 sensor | FGF22 binding-2 | SYPRO no-protein
CCN1[C@@H]2c3ccc(-c4cccnc4)c(=O)n3C[C@H]1[C@H](CO)[C@H]2C(=O)NC1CCCC1 | -5 | 10 | 0 | x | x | x | x
O=C(NNC(=O)c1ccccc1F)c1ccc(NS(=O)(=O)c2ccc(F)cc2)cc1 | 0 | 14 | x | 1.8* | 9 | 0.07 | i
CN(C[C@H]1[C@H](c2ccccc2)[C@@H](CO)N1CC1CC1)C(=O)c1cccc(F)c1 | x | x | 0 | x | -58[16.7 µM] | x | x
C[C@@H]1CN([C@@H](C)CO)C(=O)Cc2cc(NS(C)(=O)=O)ccc2O[C@H]1CN(C)C(=O)Nc1cccc2ccccc12 | 3 | 22 | x | 1 | 3[16.7 µM] | x | x
CC(=O)NC(=S)Nc1ccc(NC(=S)NC(=O)/C=C/c2ccco2)cc1 | 2 | -3 | x | 0 | x | x | x
c1ccc2c(-c3c[nH]c4ccccc34)c3ccccc3nc2c1 | x | x | x | x | 5 | x | x
CCOc1ccc(/C=C/c2c([N+](=O)[O-])c(=O)n(C)c(=O)n2C)cc1 | 0 | 5 | 0 | 0 | 7 | x | x
CCCNC(=O)c1cc(C2CCCCN2C(=O)c2ccc3ccccc3c2)on1 (centres undefined) | 0 | 2 | 0 | 0 | -2 | x | x
CC(C)N(Cc1ccccc1)C(=O)COC(=O)C1CCN(c2ccc(C(F)(F)F)cn2)CC1 | 3 | -12 | x | 1.5* | 6 | -0.009 | i
O=C(NC1CCCCC1)N1CC(=O)N2[C@H](C1)[C@@H](c1ccc(-c3cccc(F)c3)cc1)[C@@H]2CO | 4 | -3 | 0 | 2.3* | x | -0.042 | i
CCOC(=O)C1(C)CCCN(C(=O)c2cccc(C#N)c2)C1 (centres undefined) | 15* | -2 | 0 | 2.0* | -2 | -0.038 | i
C[C@H]1CN([C@@H](C)CO)C(=O)c2cc(C#Cc3ccccc3F)cnc2O[C@H]1CN(C)S(=O)(=O)c1ccccc1 | -2 | -15 | -1 | 1.7* | x | 0.086[42 µM] | i
